pIC50: −log10 of the molar value. “Also recorded” adds a separate entry of the source.
Legend:
[1] = test system: patients; conditions: cited from earlier work; for Associated clinical toxicities: Table 1
[2] = test system: zebrafish embryos; experiment: Zebrafish toxicity assay; assay type: in vivo; conditions: for gross morphological changes (in words): zebrafish larvae, exposure to 96 hours
How it was run: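 Wild-type embryos at 24 hpf, bath-exposed in distilled water (pH 6.8–8) at 28°C with solutions renewed every 24 h. Naïve and 0.1% DMSO vehicle controls were included. Five concentrations, spacing factor 2, within solubility limits; 12 embryos per concentration per replicate; three independent experiments. Toxicity scored at 48 and 96 hpf; NOEC/LOEC derived experimentally; LC50 from pooled mortality via sigmoidal fit.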

[3] = test system: subintestinal vessels (SIVs) of zebrafish embryos; experiment: Zebrafish subintestinal vessel angiogenesis assay; assay type: in vivo; conditions: for effect on SIV angiogenesis (in words): zebrafish embryos
[4] = Compound precipitation in the test medium; assay type: physicochemical; conditions: test medium of the zebrafish assays (distilled water, 0.1% DMSO)
[5] = test system: human primary endothelial cells; conditions: cited from earlier work
[6] = test system: VEGFR; conditions: read-out: VEGFR inhibition IC50; biochemical assays; cited from earlier work
[7] = test system: chick chorioallantoic membrane; conditions: cited from earlier work
[8] = test system: mouse dorsal air sac model; conditions: cited from earlier work
[9] = patients enrolled in clinical trial
[10] = concentration not given, 96 hpf

For COc1cc2nccc(Oc3ccc(NC(=O)C4(C(=O)Nc5ccc(F)cc5)CC4)cc3)c2cc1OC [Cabozantinib], the Associated clinical toxicities [1] is listed as “Multiple systemic toxicities”.
In the case of COc1ccc(/C=C\c2cc(OC)c(OC)c(OC)c2)cc1O [Combretastatin], the “gross morphological changes (in words)” value [2] was “coagulation of zebrafish embryos”, the “effect on SIV angiogenesis (in words)” value ([3]; 96 hpf) was “lack of anti-angiogenic activity” and the “effect on SIV angiogenesis (in words)” value ([3]; 96 hpf, listed as combretastatin) was “Angiogenesis inhibition was not demonstrated”. The Associated clinical toxicities [1] was “Multiple systemic toxicities”.
In the case of C#Cc1cccc(Nc2ncnc3cc(OCCOC)c(OCCOC)cc23)c1 [Erlotinib], the “concentration beyond which the compound precipitated” value [4] was over 1 µM, the “decrease in the number of SIVs within the basket” value ([3]; 1 μM, 96 hpf) was “no effect” and the “regression in SIV length” value ([3]; 1 μM, 96 hpf) was 10%. For the same compound, the “effect on SIV angiogenesis (in words)” value ([3]; 96 hpf) was “Angiogenesis inhibition was not demonstrated” and the Associated clinical toxicities [1] was “Multiple systemic toxicities”.
In the case of CN1CC[C@H](c2c(O)cc(O)c3c(=O)cc(-c4ccccc4Cl)oc23)[C@H](O)C1 [Flavopiridol], the “effective anti-angiogenic concentration range (in words)” value [5] is listed as “effective at micromolar concentrations”, the “gross morphological changes (in words)” value [2] is listed as “multiple sub-lethal toxicities like yolk-sac edema, nonprogressive pericardial edema, bent notochord, and jaw deformity; also recorded: Widespread tissue necrosis; also recorded: multiple pathological changes like jaw deformity, pericardial edema, notochord deformity, and patchy necrosis” and the “decrease in the number of SIVs” value ([3]; 2 μM, 96 hpf) is listed as 72%. For the same compound, the “regression in SIV length” value ([3]; 2 μM, 96 hpf) was 38%, the “effect on SIV length and basket (in words)” value ([3]; 2 μM, lectin staining at 72 hpf, Figure 2C) was “Partial regression of SIVs” and the Associated clinical toxicities [1] was “Multiple systemic toxicities”. The “toxicities in clinical trials” value [1] was “tumor lysis syndrome and febrile neutropenia”.
In the case of Cc1ccc(Nc2nccc(N(C)c3ccc4c(C)n(C)nc4c3)n2)cc1S(N)(=O)=O [Pazopanib], the Associated clinical toxicities [1] is given as “Cardiotoxicity”.
For CNC(=O)c1cc(Oc2ccc(NC(=O)Nc3ccc(Cl)c(C(F)(F)F)c3)c(F)c2)ccn1 [Regorafenib], the “gross morphological changes (in words)” value [2] is listed as “nonprogressive pericardial edema in all the embryos subjected to treatment (ie, 36/36)”, the pIC50 [6] is listed as 7.34 to 7.89 and the “concentration with significant angiogenesis inhibition in the in vivo CAM assay” value [7] is listed as 1 to 3 µM. For the same compound, the “concentration giving complete regression of SIVs” value ([3]; 96 hpf) was under 1 µM and the “effect on SIV angiogenesis (in words)” value ([3]; 96 hpf) was “complete inhibition of SIV angiogenesis”.
With Cc1cc(C)c(/C=C2\C(=O)Nc3ccccc32)[nH]1 [SU5416] the “gross morphological changes (in words)” value [2] was “multiple gross morphological abnormalities like yolk-sac edema, shortened body axis, bent notochord, jaw deformity, blood pooling, and un-inflated swim bladder”, the “decrease in the number of SIVs within the basket” value ([3]; 1 μM, 96 hpf) was 85% and the “regression in SIV length” value ([3]; 1 μM, 96 hpf) was 38%. The “effect on SIV angiogenesis (in words)” value ([3]; 96 hpf) was “incomplete SIV regression” and the Associated clinical toxicities [1] was “Multiple systemic toxicities”.
In the case of CNC(=O)c1cc(Oc2ccc(NC(=O)Nc3ccc(Cl)c(C(F)(F)F)c3)cc2)ccn1 [Sorafenib], the “gross morphological changes (in words)” value [2] is listed as “nonprogressive pericardial edema in all the embryos subjected to treatment (ie, 36/36)”, the “concentration with significant angiogenesis inhibition in the in vivo CAM assay” value [7] is listed as 1 to 3 µM and the “concentration giving complete regression of SIVs” value ([3]; 96 hpf) is listed as under 1 µM. For the same compound, the “effect on SIV angiogenesis (in words)” value ([3]; 96 hpf) was “complete inhibition of SIV angiogenesis” and the Associated clinical toxicities [1] was “Cardiotoxicity”.
For CCN(CC)CCNC(=O)c1c(C)[nH]c(/C=C2\C(=O)Nc3ccc(F)cc32)c1C [Sunitinib], the Associated clinical toxicities [1] is given as “Cardiotoxicity”, the “patients with congestive cardiac failure” value [1, 9] is given as 11% and the “patients with decrease in left ventricular ejection fraction” value [1, 9] is given as 28%.
For Cc1ccc(C(=O)Nc2ccc(S(=O)(=O)O)c3cc(S(=O)(=O)O)cc(S(=O)(=O)O)c23)cc1NC(=O)c1cccc(NC(=O)Nc2cccc(C(=O)Nc3cc(C(=O)Nc4ccc(S(=O)(=O)O)c5cc(S(=O)(=O)O)cc(S(=O)(=O)O)c45)ccc3C)c2)c1 [Suramin], the “effective anti-angiogenic concentration range (in words)” value [5] is given as “effective at micromolar concentrations”, the “LC50 fold higher than the other multikinase inhibitors” value ([2]; 96 hpf) is given as “about 200 fold” and the “gross morphological changes (in words)” value [2] is given as “multiple sub-lethal toxicities like yolk-sac edema, nonprogressive pericardial edema, bent notochord, and jaw deformity; also recorded: multiple pathological changes like jaw deformity, pericardial edema, notochord deformity, and patchy necrosis”. For the same compound, the “concentration inhibiting angiogenesis in the CAM assay” value [7] was 7 µM, the “fold higher concentration than VEGFR inhibitors in the CAM assay” value [7] was 7 fold and the “inhibition of vessels within the angiogenic basket” value [3, 10] was 45%. The “regression / decrease in SIV length” value [3, 10] was 30%, the Associated clinical toxicities [1] was “Multiple systemic toxicities” and the “toxicities in clinical trials” value [1] was “neutropenia, neurological dysfunction, and development of renal insufficiency”.
In the case of CO[C@@H]1[C@H](OC(=O)NC(=O)CCl)CC[C@]2(CO2)[C@H]1[C@@]1(C)O[C@@H]1CC=C(C)C [TNP-470], the “gross morphological changes (in words)” value [2] is listed as “abnormal notochord morphology”, the toxicity limiting effectiveness [8] is listed as “severe weight loss” and the “concentration inhibiting angiogenesis in the CAM assay” value [7] is listed as 100 to 125 µM. The “fold higher concentration than VEGFR inhibitors in the CAM assay” value [7] was 100 fold, the “regression / decrease in SIV length” value [3, 10] was 20%–30% and the “effect on SIV angiogenesis (in words)” value ([3]; 96 hpf) was “formation of aberrant SIV extensions”.
For O=C1CCC(N2C(=O)c3ccccc3C2=O)C(=O)N1 (stereo not shown) [Thalidomide], the “effective anti-angiogenic concentration range (in words)” value [5] is given as “effective at micromolar concentrations”, the “absence of fin development” value ([2]; Figure S3) is given as 100% and the “concentration with reduction of otolith size and altered fin development” value ([2]; zebrafish embryos) is given as over 300 µM. For the same compound, the “gross morphological changes (in words)” value [2] was “did not result in gross morphological changes with respect to notochord development and development of cardiac edema”, the “anti-angiogenic effect in the CAM assay (in words)” value [7] was “does not exhibit anti-angiogenic effects” and the “regression / decrease in SIV length” value [3, 10] was 20%–30%. For the same compound, the Associated clinical toxicities [1] was “Teratogenic”.
For COc1cc2nccc(Oc3ccc(NC(=O)Nc4cc(C)on4)c(Cl)c3)c2cc1OC [Tivozanib], the “concentration giving complete regression in SIVs” value ([3]; 96 hpf) is listed as 5 nM and the “improvement of progression-free survival” value ([1]; patients with renal cell carcinoma) is listed as about 12 months.
In the case of COc1cc2c(Nc3ccc(Br)cc3F)ncnc2cc1OCC1CCN(C)CC1 [Vandetanib], the pIC50 [6] is given as […], the “effect on SIV angiogenesis (in words)” value ([3]; 96 hpf) is given as “incomplete SIV regression” and the Associated clinical toxicities [1] is given as “Cardiotoxicity”.
In the case of Clc1ccc(Nc2nnc(Cc3ccncc3)c3ccccc23)cc1 [Vatalanib], the “gross morphological changes (in words)” value [2] is listed as “multiple gross morphological abnormalities like yolk-sac edema, shortened body axis, bent notochord, jaw deformity, blood pooling, and un-inflated swim bladder” and the Associated clinical toxicities [1] is listed as “Multiple systemic toxicities”.
With Bevacizumab the “gross morphological changes (in words)” value [2] was “did not elicit dose-dependent toxicity or a consistent pathological phenotype” and the “effect on SIV angiogenesis (in words)” value ([3]; 96 hpf) was “extremely variable results; also recorded: Angiogenesis inhibition was not demonstrated”.
